Measured values reported in ChEMBL document CHEMBL1828560, “Design, synthesis and biological study of pinacolyl boronate-substituted stilbenes as novel lipogenic inhibitors” (Bioorg Med Chem Lett, 2011).
Activity calls are given as the source filed them. No cut-off for these calls is given here.

Assays:
HepG2 [1] = assay: Inhibition of FAS gene expression in human HepG2 cells at 30 uM after 6 hrs by quantitative RT-PCR; type: functional, cell-based
Procedure, shortened: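 HepG2 cells grown at 37°C, 5% CO2 in DMEM with 10% FBS, penicillin-streptomycin and 20mM glutamine; compounds at 30μM for 6 hours. Total RNA extracted with Trizol; 2 μg reverse-transcribed to cDNA; FAS transcript quantified by real-time qPCR with cyclophilin B as invariant control. Three independent samples averaged; compared with DMSO.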

HepG2 [2] = assay: Inhibition of HMGCR gene expression in human HepG2 cells after 6 hrs by measuring mRNA level of HMGCR using quantitative RT-PCR; type: functional, cell-based
Procedure, shortened: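 HepG2 cells cultured in DMEM plus 10% FBS, penicillin-streptomycin, 20mM glutamine (37°C, 5% CO2), exposed to a series of concentrations for 6 hours. HMGCR mRNA measured by qRT-PCR: Trizol RNA extraction, 2 μg RNA converted to cDNA, real-time PCR normalized to cyclophilin B.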

HepG2 [3] = assay: Cytotoxicity against human HepG2 cells; type: cell-based
FaO [4] = assay: Inhibition of cholesterol biosynthesis in rat FaO cells at 20 uM after 12 hrs by deuterium enrichment-GC/MS method in presence of 100 nM insulin; type: functional, cell-based
Procedure, shortened: (§1)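 Rat hepatoma FAO cells, maintained in DMEM with 10% FBS, treated at 20μM for 12 hours with 100 nM insulin. Cells cultured in DMEM containing 10% 2H2O for 18 hours; deuterium incorporation into palmitate or cholesterol measured by GC/MS to give synthesis rate. Averages of three independent samples vs DMSO.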

FaO [5] = assay: Inhibition of lipogenesis in rat FaO cells assessed as decrease in synthesis rate of palmitate at 20 uM after 12 hrs by deuterium enrichment-GC/MS method in presence of 100 nM insulin; type: functional, cell-based; procedure, shortened: as §1
Mus musculus = species: Mus musculus; assay: Toxicity in mouse; type: organism-based; settings: in vivo

Compound | inhibition (HepG2 [1]) | inhibition (HepG2 [2]) | Activity (HepG2 [3]) | inhibition (FaO [4]) | inhibition (FaO [5]) | Activity (Mus musculus)
COc1ccc(C=Cc2ccc(B3OC(C)(C)C(C)(C)O3)cc2)cc1 (mixture of isomers) | inactive | inactive |  |  |  | 
CC1(C)OB(c2ccc(C=Cc3ccc(O)cc3)cc2)OC1(C)C (mixture of isomers) | Active | Dose-dependent effect | Non-toxic | Active | Active | Non-toxic
CC1(C)OB(c2ccc(C=Cc3cc(Cl)cc(Cl)c3)cc2)OC1(C)C (mixture of isomers) | Active |  | Non-toxic |  |  | 
